Source: PubChem BioAssay (several laboratories)
B2AR ag – activates human beta-2 adrenergic receptor causing internalization; Am2.2-beta2AR cells, FAP receptor internalization, flow cytometry; response, % (no concentration beside the values); 340,000 tested, 0.43% active; AID 504454;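 active means response above a set limit, near 3 SD of response in nonfluorescent compounds, cut at about 42% in these data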
CCR6 antag – antagonists of human CCR6 receptor; CHO-K1 CCR6 PathHunter beta-arrestin, luminescence, CCL20-stimulated; 340,000 tested, 0.49% active; inhibition, % at 20 µM; P51684;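 active means compounds whose inhibition of the agonist-driven luminescence signal at 20 µM reaches about 50%, limit read from the data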;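 further: cells stimulated with CCL20 at 14 nM final; plate controls were DMSO with CCL20 for no effect and DMSO without agonist for full effect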
APJ antag – blocks the human apelin receptor APJ | inhibition, % at 20 µM | P35414 | CHO-K1 APJ beta-arrestin complementation, luminescence | AID 2521 | 330,000 tested, 0.32% active;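 active means inhibition above about 40% at 20 µM, limit read from the data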;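 further: cells challenged with 10 nM apelin-13 agonist together with compound; plate controls were apelin-13 plus DMSO wells for no effect and DMSO wells lacking apelin-13 for full effect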
EBI2 antag – antagonists of human EBI2 receptor; EBI2 beta-arrestin recruitment, luminescence, 7a,25-OHC stimulated; 360,000 tested, 0.81% active; inhibition, % at 5 µM; in the data active means inhibition above about 38%;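 further: enzyme fragment complementation signal reports receptor beta-arrestin coupling in cells; 0% = agonist plus DMSO wells and 100% = wells without agonist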
CXCR6 inh – CXCR6 (human) receptor inhibition. O00574. CHO-K1 PathHunter CXCR6 beta-arrestin, luminescence. 360,000 tested, 0.36% active. inhibition, % at 20 µM; in the data active means inhibition above about 34%, passing the limit was not always enough;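 further: antagonist mode with CXCL16 agonist at 10 nM final; 0% = 10 nM CXCL16 with DMSO and 100% = unstimulated wells without agonist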
Target sequence (O00574 whole entry, looked up): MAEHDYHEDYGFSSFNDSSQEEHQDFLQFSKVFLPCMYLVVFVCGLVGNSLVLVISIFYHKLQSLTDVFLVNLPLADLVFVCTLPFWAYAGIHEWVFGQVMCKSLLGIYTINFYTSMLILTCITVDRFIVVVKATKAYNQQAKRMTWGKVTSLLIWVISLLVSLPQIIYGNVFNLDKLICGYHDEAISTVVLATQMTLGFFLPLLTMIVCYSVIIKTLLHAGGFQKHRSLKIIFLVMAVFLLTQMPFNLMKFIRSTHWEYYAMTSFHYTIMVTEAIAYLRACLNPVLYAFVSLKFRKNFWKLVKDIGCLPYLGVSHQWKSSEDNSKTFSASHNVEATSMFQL
APJ agonist – agonists of human APJ apelin receptor; activation, % at 20 µM; P35414; CHO-K1 APJ PathHunter beta-arrestin, luminescence; 0% DMSO wells, 100% apelin; 330,000 tested, 0.11% active;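 active means activation more than six SD over the plate average, tested at 20 µM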;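 further: 0% = DMSO alone and 100% = apelin-13 at 10 nM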
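Material: engineered CHO-K1 APJ arrestin reporter cells; amount: 1000 CHO-K1 reporter cells seeded per well; incubation: compound stimulation 90 min at 25 °C, detection 60 min; signal: luminescent beta-gal fragment complementation, chemiluminescent substrate; read-out basis: APJ agonist activity; controls: DMSO-only wells as negative, 10 nM Apelin-13 as positive control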
APJ ag confirm – confirmation of human APJ apelin receptor agonists | AID 2764 | 310 tested, 10% active | activation, % at 20 µM | CHO-K1 APJ PathHunter beta-arrestin, luminescence | shares compounds with APJ agonist;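 active means activation above 40%, taking the highest of four retests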;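 further: plate controls were DMSO wells for no effect and apelin-13 at 10 nM for full effect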
* marks the source's active call; other numbers are inactive results; · = not tested or not shown. Sampled rows, rich in hits. Any-hit rate of the full collection: about 1.8%.

SMILES	B2AR ag	CCR6 antag	APJ antag	EBI2 antag	CXCR6 inh	APJ agonist	APJ ag confirm
Nc1nc2c(Br)ccc(Br)c2cc1C(=O)NCc1cccc2ccccc12	·	·	·	-2.0	-0.5	·	·
CCN(CC)c1ccc(/C=C2/C(=O)N(c3ccc([N+](=O)[O-])cc3)N=C2N2CCOCC2)cc1	·	·	6.2	·	·	-3.4	·
COC(=O)c1cc(=O)nc(NNC(C)=O)s1	·	·	·	-3.0	1.1	·	·
COc1cccc(N2CCN(c3ncnc4c3[nH]c3ccccc34)CC2C)c1 (centres undefined)	·	·	-57.4	·	·	19.0*	41.4*
CC[n+]1c(/C=C/C=C/N(C(C)=O)c2ccccc2)sc2cc(OC)ccc21	·	40.1	·	·	·	·	·
Cc1nn(-c2ccccc2)c(Cl)c1C(=O)N1CCN(c2ncnc3c2cnn3-c2ccccc2)CC1	35.2	-23.4	-39.4	-67.0	6.7	18.0*	30.1
N/C(=N\OS(=O)(=O)c1ccc2ccccc2c1)c1ccncc1	1.2	-27.0	-30.6	-22.1	-19.0	27.7*	67.5*
CC(NC(=O)OCc1ccccc1)C(=O)NCC(=O)NC(Cc1ccc(OC(C)(C)C)cc1)C(=O)OC(C)(C)C (centres undefined)	-2.4	6.7	-1.3	16.6	2.0	19.3*	6.8
O=C(Nc1ccc(Cl)c([N+](=O)[O-])c1)ONC1=NCCCCC1	-0.7	-15.1	-60.3	-11.4	-9.2	15.9*	18.2
CCn1c(C)nc2cc(-c3nnc(-c4c(-c5ccccc5)noc4C)o3)ccc21	-6.4	-24.4	-4.9	29.7	-2.4	17.1*	4.9
CC(C)CCN(C(=S)NC(=O)C1CCCCC1)c1c(N)n(Cc2ccccc2)c(=O)[nH]c1=O	3.6	-0.3	-6.9	2.2	8.1	32.7*	38.9
Cc1ccc(-c2csc(N3C(=N)SCC3=O)n2)cc1	·	39.2	12.2	·	·	-5.5	·
CCOC(=O)N1CCN(C(=O)c2ccc(Cn3c(=S)[nH]c4cc5c(cc4c3=O)OCO5)cc2)CC1	6.8	-9.9	-16.3	-29.3	4.5	23.4*	14.9
Cc1ccc(NC(=O)C/C(N)=N/OC(=O)Nc2ccc(C)c(Cl)c2)cc1	4.9	-17.6	-39.8	1.5	-37.4	27.0*	26.1
N/C(=N\OC(=O)c1ccc(Br)cc1)c1ccncc1	6.3	-14.5	-24.4	-11.4	-13.1	12.3*	26.4
O=C(Oc1c(Cl)cc(Cl)c2cccnc12)c1cccs1	15.4	27.8	3.8	14.7	33.9	-2.8	·
COc1cc(/C=C(/C#N)c2nc3ccccc3[nH]2)ccc1OCC(=O)Nc1ccccc1C(C)C	-13.1	6.5	-18.1	-4.8	6.4	28.7*	13.7
C=CCn1c(SCCC)nc(O)cc1=O	8.0	1.1	-1.9	-11.4	-5.5	33.8*	4.0
CCN(CC)CCCNC(=O)c1cc(Cl)c(NC(=O)C2=C(C)OCCS2)cc1OC	-13.0	7.5	14.1	-7.8	0.8	12.8*	30.2
COc1cc(/C=C(/C#N)c2nc3ccccc3[nH]2)ccc1OCC(=O)Nc1ccccc1C	3.2	-0.6	-2.9	5.0	1.8	18.6	·
Cc1cc(C)n(-c2nc(N(c3ccccc3)c3ccccc3)nc(-n3nc(C)cc3C)n2)n1	33.1	17.2	-13.9	-86.5	31.9	36.0*	13.9
Nc1cccc2cccc([N+](=O)[O-])c12	6.2	7.0	·	-14.0	-1.4	·	·
CCCc1cc(C(=O)Nc2sc3c(c2C(=O)OCC)CCCC3)no1	-0.6	-2.5	16.5	6.7	-3.3	67.9*	1.3
COc1cc(OC)cc(C(=O)N[C@H](C(=O)Nc2nc3ccc(S(C)(=O)=O)cc3s2)C(C)C)c1	2.2	-15.5	4.3	-10.5	-2.0	-3.3	·
O=C(NCC(=O)N1CCN(S(=O)(=O)c2ccccc2)CC1)c1ccc(Br)o1	-5.2	13.6	-59.9	4.3	-9.5	-1.1	·
CN1CCc2c(sc(/N=C/c3c[nH]c4ccccc34)c2C#N)C1	-18.6	17.4	3.3	0.2	7.0	38.1*	-6.2
